A short description of data set [1]: folding enthalpy; higher = less favourable; fluorescence melt of hairpins on a sequencing array, two-state fit. As to conditions: sodium 0.088 M. An outline of the steps:
(§1)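 On a sequenced MiSeq flow cell, library hairpins with annealed Cy3 and quencher oligos were imaged for Cy3 fluorescence in 2.5 °C steps up to 60 °C, in 50 mM Na-HEPES pH 8.0, 25 mM NaCl. Normalisation used pre-quench Cy3 and control constructs. Bootstrapped two-state fits gave melting temperature and folding enthalpy, combined by inverse variance across four replicates and with fitted temperatures raised by 9.35 °C to match UV melts.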

A short description of data set [2]: melting temperature; fluorescence melt of hairpins on a sequencing array, two-state fit, raised by 9.35 °C to match UV melts. Particulars: sodium 0.088 M. The method, boiled down:
as §1

Take GATCCCTTGGGGGATC ((((((....)))))): in data set [1], the folding enthalpy was -46.9 kcal/mol. The Tm in data set [2] is 60.1 °C.
GATCCGAAAGGATC (((((....))))): in data set [1], the folding enthalpy is -29.5 kcal/mol. Besides, the Tm in data set [2] is 66.8 °C.
The like results for GATCCGAACTCGGATC ((((((....)))))) were, in that order, -40.9 kcal/mol and 56.4 °C.
On the same counts, the results for GATCCGAATCCGGATC ((((((....)))))) are -38.5 kcal/mol and 55.8 °C.
On the same counts, the results for GATCCGAATCGGATC ((((((...)))))) are -36 kcal/mol and 55 °C.
With GATCCGAATTCGGATC ((((((....)))))), in data set [1], the folding enthalpy was -43.3 kcal/mol. In data set [2], the Tm was found to be 60.2 °C.
On the same counts, the results for GATCCGACCACGGATC ((((((....)))))) are -36.9 kcal/mol and 61.3 °C.
The like results for GATCCGACCCCGGATC ((((((....)))))) were, in that order, -42.1 kcal/mol and 54.4 °C.
On the same counts, the results for GATCCGACGCCGGATC ((((((....)))))) are -36.7 kcal/mol and 56.7 °C.
With GATCCGACGCGGATC ((((((...)))))), the folding enthalpy in data set [1] was -37.3 kcal/mol. Besides, the Tm in data set [2] was 56.8 °C.
The like results for GATCCGACGTCGGATC ((((((....)))))) were, in that order, -52 kcal/mol and 59.9 °C.
For GATCCGACTCCGGATC ((((((....)))))), the folding enthalpy in data set [1] was -44.3 kcal/mol. Also, the Tm in data set [2] was found to be 55.1 °C.
On the same counts, the results for GATCCGAGAACGGATC ((((((....)))))) are -37.4 kcal/mol and 54.5 °C.
The like results for GATCCGAGACCGGATC ((((((....)))))) were, in that order, -36.6 kcal/mol and 54.4 °C.
The like results for GATCCGAGAGCGGATC ((((((....)))))) were, in that order, -38.3 kcal/mol and 54.6 °C.
For GATCCGAGCCCGGATC ((((((....)))))), in data set [1], the folding enthalpy is -35.6 kcal/mol. Besides, the Tm in data set [2] was 55.3 °C.
The like results for GATCCGATGACGGATC ((((((....)))))) were, in that order, -35.4 kcal/mol and 58.2 °C.
As for GATCCGATTCGGATC ((((((...)))))), the folding enthalpy in data set [1] was -39.2 kcal/mol. In addition, the Tm in data set [2] was found to be 58.3 °C.
The like results for GATCCGATTTCGGATC ((((((....)))))) were, in that order, -33 kcal/mol and 62.6 °C.
The like results for GATCCGCAAACGGATC ((((((....)))))) were, in that order, -42.2 kcal/mol and 58 °C.
Regarding GATCCGCACCGGATC ((((((...)))))), the folding enthalpy in data set [1] was -29.4 kcal/mol. The Tm in data set [2] is 57.1 °C.
The like results for GATCCGCAGGCGGATC ((((((....)))))) were, in that order, -28.3 kcal/mol and 66.6 °C.
On to GATCCGCATCGGATC ((((((...)))))), for which the folding enthalpy in data set [1] was -38.3 kcal/mol. The Tm in data set [2] amounted to 56.5 °C.
On the same counts, the results for GATCCGCCATCGGATC ((((((....)))))) are -37 kcal/mol and 57.4 °C.
The like results for GATCCGCCGACGGATC ((((((....)))))) were, in that order, -38 kcal/mol and 58.3 °C.
The like results for GATCCGCCGCCGGATC ((((((....)))))) were, in that order, -42.4 kcal/mol and 59 °C.
With GATCCGCGAAAGCGAATC (((.(((....))).))), in data set [1], the folding enthalpy was -20.2 kcal/mol. Moreover, the Tm in data set [2] was found to be 49.2 °C.
The like results for GATCCGCGCACGGATC ((((((....)))))) were, in that order, -39.2 kcal/mol and 59.1 °C.
For the sequence GATCCGCGCCCGGATC ((((((....)))))), in data set [1], the folding enthalpy is -45.8 kcal/mol. For the same sequence, in data set [2], the Tm came to 56.5 °C.
On the same counts, the results for GATCCGCGGACGGATC ((((((....)))))) are -37.5 kcal/mol and 56.2 °C.
The like results for GATCCGCGGCCGGATC ((((((....)))))) were, in that order, -38.4 kcal/mol and 56 °C.
The like results for GATCCGCGTTCGGATC ((((((....)))))) were, in that order, -36 kcal/mol and 59 °C.
Regarding GATCCGCTGCGGATC ((((((...)))))), the folding enthalpy in data set [1] is -48.3 kcal/mol. The Tm in data set [2] came out at 57.5 °C.
On the same counts, the results for GATCCGCTTACGGATC ((((((....)))))) are -37.3 kcal/mol and 59 °C.
For the sequence GATCCGGAACCGGATC ((((((....)))))), the folding enthalpy in data set [1] was -39.9 kcal/mol. Also, the Tm in data set [2] amounted to 62.5 °C.
On the same counts, the results for GATCCGGACTCGGATC ((((((....)))))) are -49.4 kcal/mol and 59.2 °C.
On the same counts, the results for GATCCGGAGCCGGATC ((((((....)))))) are -60.6 kcal/mol and 56.3 °C.
The like results for GATCCGGCGTCGGATC ((((((....)))))) were, in that order, -45.3 kcal/mol and 58.2 °C.

The record behind these values is the array DNA melting data of Ke et al. (doi:10.1101/2024.01.08.574731).
